According to PMC6541390 (Biochemistry, 2010):
Where “and” joins values, the source holds several entries; their conditions need not be identical. Equal entries are not always repeated. Where two headings read alike, the source gives them in different places.

How the values were obtained:
[1] = biological target: T1, Escherichia coli biotin synthase (BS) (Escherichia coli, UniProt P12996); test: Screen for BS inhibition by products and product-related compounds; type: biochemical; details: for inhibition of BS in the screen: inhibitor 500 μM alone, AdoMet 100 μM, BS 25 μM, 30 min, 37 °C
T1 sequence (P12996 whole entry): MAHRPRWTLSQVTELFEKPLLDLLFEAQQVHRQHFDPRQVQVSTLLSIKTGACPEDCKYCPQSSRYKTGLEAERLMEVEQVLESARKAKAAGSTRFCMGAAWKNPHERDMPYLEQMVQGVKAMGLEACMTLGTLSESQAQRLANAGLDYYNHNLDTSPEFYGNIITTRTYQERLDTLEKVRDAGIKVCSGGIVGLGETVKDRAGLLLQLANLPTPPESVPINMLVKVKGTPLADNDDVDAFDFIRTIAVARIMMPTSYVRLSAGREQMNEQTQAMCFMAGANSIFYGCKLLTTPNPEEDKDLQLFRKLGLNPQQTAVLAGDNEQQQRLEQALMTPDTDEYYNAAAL
In short: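 Anaerobic: BS (25 μM) in 50 mM Tris-HCl, 100 mM KCl, 5 mM DTT, pH 8.0, reconstituted 5 min with Na2S and FeCl3 (200 μM each). Flavodoxin 25 μM, its NADP+ reductase 4 μM, NADPH 1 mM and DTB 50 μM added for 5 min, then AdoMet 100 μM and candidate (500 μM). 30 min, 37 °C; biotin, dAH, MDTB by HPLC; duplicates averaged, normalised to no-inhibitor sample.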

[2] = biological target: T1, Escherichia coli biotin synthase (BS); type: biochemical; details: for Ki: BS 25 μM, 30 min, 37 °C
[3] = biological target: rat catechol O-methyltransferase; details: cited from earlier work
PFL activase = PFL activase (Escherichia coli, UniProt P0A9N4); details: at 100 μM AdoMet; cited from earlier work
PFL activase, sequence (P0A9N4 2-246): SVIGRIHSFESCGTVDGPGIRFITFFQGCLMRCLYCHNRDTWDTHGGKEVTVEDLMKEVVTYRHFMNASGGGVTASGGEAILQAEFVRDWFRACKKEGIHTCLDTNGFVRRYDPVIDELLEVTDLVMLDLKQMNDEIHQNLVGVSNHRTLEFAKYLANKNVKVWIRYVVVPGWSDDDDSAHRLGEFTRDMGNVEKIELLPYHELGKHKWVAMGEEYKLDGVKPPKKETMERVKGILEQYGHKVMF

[4] = system: E. coli cytosine 5-methyltransferase; details: cited from earlier work
[5] = biological target: T2, E. coli MTAN (5′-methylthioadenosine/S-adenosyl-L-homocysteine nucleosidase) (Escherichia coli, UniProt P0AF12); details: identical assay conditions; ref Lee et al. (32); cited from earlier work
T2 sequence (P0AF12 whole entry): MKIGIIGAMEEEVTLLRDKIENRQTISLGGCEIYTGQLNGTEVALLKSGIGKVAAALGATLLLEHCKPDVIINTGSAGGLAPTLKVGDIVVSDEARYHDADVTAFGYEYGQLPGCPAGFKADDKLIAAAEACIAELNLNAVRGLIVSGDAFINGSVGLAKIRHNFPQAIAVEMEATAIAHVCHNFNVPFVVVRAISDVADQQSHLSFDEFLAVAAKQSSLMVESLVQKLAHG

[6] = biological target: T1, Escherichia coli biotin synthase (BS); test: Effect of MTA nucleosidase on BS activity in the presence of inhibitors; type: biochemical
[7] = biological target: T1, Escherichia coli biotin synthase (BS); test: Equilibrium UV/visible titration of AdoHcy binding to reconstituted BS
[8] = biological target: T1, Escherichia coli biotin synthase (BS); test: Titration of BS active sites with AdoHcy in the activity assay; type: biochemical; details: extrapolation of the initial linear part of the inhibition curve
[9] = cited from earlier work
[10] = biological target: T1, Escherichia coli biotin synthase (BS); details: read-out: Kd AdoMet; cited from earlier work
[11] = biological target: T1, Escherichia coli biotin synthase (BS); test: BS activity at varying AdoMet concentration, commercial versus pure AdoMet; type: biochemical; details: enzymatically synthesized AdoMet, Michaelis-Menten fit; BS 25 μM
[12] = biological target: T2, E. coli MTAN (5′-methylthioadenosine/S-adenosyl-L-homocysteine nucleosidase); test: MTA/AdoHcy nucleosidase activity assay; type: biochemical
E. coli BS = E. coli BS (Escherichia coli, UniProt P12996); details: high AdoMet concentration, 3 h at 37 °C; cited from earlier work
E. coli BS, sequence (P12996 whole entry): as the sequence (P12996 whole entry) above

BS = details: 30 μM dAH, 90 min assay; cited from earlier work
DNA methyltransferases = details: binding cooperatively with DNA; cited from earlier work
[13] = Ki, inhibitor alone, competitive with AdoMet

Compound: 5′-methylthioadenosine [MTA]
- inhibition of BS in the screen [1]: not an inhibitor

Compound: C[S+](CC[C@H](N)C(=O)[O-])C[C@H]1O[C@@H](n2cnc3c(N)ncnc32)[C@H](O)[C@@H]1O (stereo partly drawn) [(R,S)-AdoMet]
- decrease of biotin production ([1]; heat-racemized AdoMet, 55 μM (R,S)-AdoMet and 100 μM (S,S)-AdoMet): ~15%

Compound: Nc1ncnc2c1ncn2[C@@H]1O[C@H](CSCC[C@H](N)C(=O)O)[C@@H](O)[C@H]1O [AdoHcy, S-adenosyl-L-homocysteine]
- inhibition of BS in the screen [1]: no detectable biotin produced
- level of MDTB intermediate relative to control ([1]; inhibitor 500 μM, 30 min assay): less MDTB than the control sample
- Ki ([2]; Ki AdoHcy, fit to eq 1 with a, b, c = 1 and d = 0, AdoMet 100-500 μM): ≤ 0.65 µM and 0.4 to 1.2 µM and < 0.65 µM and 0.65 µM
- Ki [3]: 50 µM
- IC50 (PFL activase): ~20 µM
- Ki [4]: 14 µM
- kcat [5]: 2.6 s⁻¹
- BS activity on addition of MTAN ([6]; MTAN 200 nM): only partially restored
- decrease of BS activity ([6]; inhibitor 50 μM (each), without MTAN, BS 25 μM, 37 °C): ~ 95%
- Kd [7]: 0.54 ± 0.15 µM
- AdoHcy binding sites per BS dimer ([7]; equilibrium titration, BS 50 μM): 1.5 sites per dimer
- koff ([7]; read-out: koff, inhibitor dissociation): ≥ 10 s⁻¹
- AdoHcy equivalents (sites) per BS dimer for complete inhibition [8]: 0.85 equiv per dimer

Compound: C[S+](CC[C@H](N)C(=O)[O-])C[C@H]1O[C@@H](n2cnc3c(N)ncnc32)[C@H](O)[C@@H]1O (stereo partly drawn) [AdoMet, S-adenosyl-L-methionine]
- t½ of spontaneous racemization at the sulfonium center ([9]; 37 °C): 107 h
- t½ of spontaneous degradation to MTA ([9]; physiological conditions): 42 h
- Kd [10]: 2.3 µM
- Vmax [11]: 0.52 µM/min

Compound: NC(CCS)C(=O)O (centres unmarked) [Homocysteine]
- inhibition of BS in the screen [1]: not an inhibitor

Compound: O=C(O)CCCC[C@@H]1SC[C@@H]2NC(=O)N[C@@H]21 [biotin]
- inhibition of BS in the screen [1]: neither biotin nor iminobiotin, the guanido analogue of biotin, is a significant inhibitor

Compound: C[C@H]1O[C@@H](n2cnc3c(N)ncnc32)[C@H](O)[C@@H]1O [dAH, 5′-deoxyadenosine]
- turnover rate (kcat) faster than with AdoHcy [12]: 2 fold
- turnover rate (kcat) faster than with MTA [12]: 1.7 fold
- weaker affinity (Km) for MTA nucleosidase as compared to MTA [12]: 5.8 fold
- kcat ([12]; MTAN 12 nM, 50 mM sodium phosphate pH 7.5): 5.1 s⁻¹
- inhibition of BS in the screen [1]: inhibitors
- concentration of MDTB intermediate relative to the control sample ([1]; inhibitor 500 μM, 30 min assay): 3–4 times
- Ki [2, 13]: 20 µM
- enhancement of dAH inhibition by cooperative binding with methionine ([2]; excess methionine): 3 fold
- IC50 (E. coli BS): ~400 µM
- inhibition of biotin production (BS): ~ 90%

Compound: N=C1N[C@H]2[C@H](CS[C@H]2CCCCC(=O)O)N1 [iminobiotin]
- inhibition of BS in the screen [1]: neither biotin nor iminobiotin, the guanido analogue of biotin, is a significant inhibitor

Compound: CSCC[C@H](N)C(=O)O [methionine]
- inhibition of BS in the screen [1]: inhibitors
- Ki [2, 13]: 100 µM

Compound: Nc1ncnc2c1ncn2[C@@H]1O[C@H](C[C@@H](N)CC[C@H](N)C(=O)O)[C@@H](O)[C@H]1O [sinefungin]
- inhibition of BS in the screen [1]: inhibitor with a decrease in activity comparable to that observed for dAH
- level of MDTB intermediate relative to control ([1]; inhibitor 500 μM, 30 min assay): less MDTB than the control sample
- Ki [2, 13]: 40 to 140 µM and 75 µM
- Ki (DNA methyltransferases): ~0.01 µM
